Test results reported in ChEMBL document CHEMBL1124591, “Polyfluoro 1,3-diketones as systemic insecticides” (1989).

How the values were obtained:
Assay type in all cases: functional
[1] = tested on: Stomoxys calcitrans; test: In vitro insecticidal activity in bovine serum against adult stable fly
Outline: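 Twenty chilled 5-day-old hungry adult Stomoxys calcitrans in covered petri dish exposed to compound in bovine serum on saturated dental wick, incubated 24 or 48 h.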

[2] = tested on: Calliphoridae; test: In vitro insecticidal activity in bovine serum against Blowfly larvae
Outline: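 In vitro bait: ~50 first-instar blowflies placed on dental wick saturated with compound in bovine serum, in loosely plugged tube, 27 °C, 55% RH, under fluorescent light, 24 h.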

[3] = tested on: Stomoxys calcitrans; test: In vitro insecticidal activity against adult stable fly in serum collected from calves administered with 0.75 mg/kg
[4] = tested on: Calliphoridae; test: In vivo insecticidal activity against Larval blowfly from calves administered with 1.0 mg/kg
Outline: (§1)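 Calves dosed daily intraruminally through implanted rumen tube with diketone in 5 mL PEG-200 (vehicle and untreated controls). Daily serum fed on saturated dental wick to ~50 first-instar blowflies, 27 °C, 55% RH; mortality after 48 h (24 h where noted); day of onset of ≥50% mortality recorded.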

[5] = tested on: Stomoxys calcitrans; test: Mortality percentage on day 3 in Adult stable flies after their exposure to sera for 48 hours, from the cattle, administered with the compound at 5 mg/kg
Outline: (§2)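 Calves given single intraruminal 5 mg/kg in 5 mL PEG-200, with vehicle and untreated controls; serum collected daily and fed on saturated dental wick to adult stable flies (20/dish) or ~50 first-instar blowflies; % mortality read after 48 h exposure.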

[6] = tested on: Calliphoridae; test: In vivo insecticidal activity against Larval blowfly from calves administered with 0.50 mg/kg; conditions: dose 0.5 mg/kg; outline: as §1
[7] = tested on: Stomoxys calcitrans; test: In vivo insecticidal activity against adult stable fly in serum collected from calves administered with 1.0 mg/kg
[8] = tested on: Calliphoridae; test: Mortality percentage on day 7 in Blowfly larvae after their exposure to sera for 24 hours, from the cattle administered with the compound at 5 mg/kg
Outline: (§3)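 Calves given single intraruminal 5 mg/kg in 5 mL PEG-200 (two treated, one vehicle, one untreated). Blood taken pre-dose, 2, 5, 24 h, then daily; serum on saturated dental wick fed to adult stable flies (20/dish) or ~50 first-instar blowflies (27 °C, 55% RH); % mortality after 24 h exposure.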

[9] = tested on: Calliphoridae; test: In vivo insecticidal activity against Larval blowfly from calves administered with 0.75 mg/kg; outline: as §1
[10] = tested on: Stomoxys calcitrans; test: In vivo insecticidal activity against adult stable fly in serum collected from calves administered with 1.50 mg/kg; conditions: dose 1.5 mg/kg
[11] = tested on: Calliphoridae; test: Mortality percentage on day 4 in Blowfly larvae after their exposure to sera for 48 hours, from the cattle administered with the compound at 5 mg/kg; outline: as §2
[12] = tested on: Calliphoridae; test: Mortality percentage on day 0 in Blowfly larvae after their exposure to sera for 24 hours, from the cattle administered with the compound at 5 mg/kg; outline: as §3
[13] = tested on: Stomoxys calcitrans; test: Mortality percentage on day 5 in Adult stable flies after their exposure to sera for 24 hours, from the cattle, administered with the compound at 5 mg/kg; outline: as §3
[14] = tested on: Stomoxys calcitrans; test: Mortality percentage on day 7 in Adult stable flies after their exposure to sera for 24 hours, from the cattle, administered with the compound at 5 mg/kg; outline: as §3
[15] = tested on: Stomoxys calcitrans; test: In vivo insecticidal activity against adult stable fly in serum collected from calves administered with 0.75 mg/kg
[16] = tested on: Calliphoridae; test: Mortality percentage on day 2 in Blowfly larvae after their exposure to sera for 24 hours, from the cattle administered with the compound at 5 mg/kg; outline: as §3
[17] = tested on: Stomoxys calcitrans; test: Mortality percentage on 1 day in Adult stable flies after their exposure to sera for 24 hours, from the cattle, administered with the compound at 5 mg/kg; outline: as §3
[18] = tested on: Stomoxys calcitrans; test: In vivo insecticidal activity against adult stable fly in serum collected from calves administered with 0.50 mg/kg; conditions: dose 0.5 mg/kg
[19] = tested on: Calliphoridae; test: Mortality percentage on day 1 in Blowfly larvae after their exposure to sera for 24 hours, from the cattle administered with the compound at 5 mg/kg; outline: as §3
[20] = tested on: Calliphoridae; test: Mortality percentage on day 6 in Blowfly larvae after their exposure to sera for 48 hours, from the cattle administered with the compound at 5 mg/kg; outline: as §2
[21] = tested on: Calliphoridae; test: In vivo insecticidal activity against Larval blowfly from calves administered with 1.50 mg/kg; conditions: dose 1.5 mg/kg; outline: as §1
[22] = tested on: Calliphoridae; test: Mortality percentage on day 6 in Blowfly larvae after their exposure to sera for 24 hours, from the cattle administered with the compound at 5 mg/kg; outline: as §3
[23] = tested on: Calliphoridae; test: Mortality percentage on day 3 in Blowfly larvae after their exposure to sera for 48 hours, from the cattle administered with the compound at 5 mg/kg; outline: as §2
[24] = tested on: Calliphoridae; test: Mortality percentage on day 5 in Blowfly larvae after their exposure to sera for 24 hours, from the cattle administered with the compound at 5 mg/kg; outline: as §3
[25] = tested on: Stomoxys calcitrans; test: Mortality percentage on day 6 in Adult stable flies after their exposure to sera for 24 hours, from the cattle, administered with the compound at 5 mg/kg; outline: as §3
[26] = tested on: Stomoxys calcitrans; test: Mortality percentage on 0 day in Adult stable flies after their exposure to sera for 24 hours, from the cattle, administered with the compound at 5 mg/kg; outline: as §3
[27] = tested on: Calliphoridae; test: Mortality percentage on day 4 in Blowfly larvae after their exposure to sera for 24 hours, from the cattle administered with the compound at 5 mg/kg; outline: as §3
[28] = tested on: Stomoxys calcitrans; test: In vitro insecticidal activity against adult stable fly in serum collected from calves administered with 0.50 mg/kg; conditions: dose 0.5 mg/kg
[29] = tested on: Stomoxys calcitrans; test: Mortality percentage on day 5 in Adult stable flies after their exposure to sera for 48 hours, from the cattle, administered with the compound at 5 mg/kg; outline: as §2
[30] = tested on: Stomoxys calcitrans; test: In vitro insecticidal activity against adult stable fly in serum collected from calves administered with 1.50 mg/kg; conditions: dose 1.5 mg/kg
[31] = tested on: Calliphoridae; test: Mortality percentage on day 5 in Blowfly larvae after their exposure to sera for 48 hours, from the cattle administered with the compound at 5 mg/kg; outline: as §2
[32] = tested on: Calliphoridae; test: Mortality percentage on day 3 in Blowfly larvae after their exposure to sera for 24 hours, from the cattle administered with the compound at 5 mg/kg; outline: as §3
[33] = tested on: Stomoxys calcitrans; test: In vitro insecticidal activity against adult stable fly in serum collected from calves administered with 1 mg/kg
[34] = tested on: Stomoxys calcitrans; test: Mortality percentage on day 6 in Adult stable flies after their exposure to sera for 48 hours, from the cattle, administered with the compound at 5 mg/kg; outline: as §2
[35] = tested on: Stomoxys calcitrans; test: Mortality percentage after on day 2 in Adult stable flies after their exposure to sera for 24 hours, from the cattle, administered with the compound at 5 mg/kg; outline: as §3
[36] = tested on: Stomoxys calcitrans; test: Mortality percentage on day 3 in Adult stable flies after their exposure to sera for 24 hours, from the cattle, administered with the compound at 5 mg/kg; outline: as §3
[37] = tested on: Stomoxys calcitrans; test: In vitro insecticidal activity against adult stable fly in serum collected from calves administered with 0.35 mg/kg
[38] = tested on: Stomoxys calcitrans; test: In vivo insecticidal activity against adult stable fly in serum collected from calves administered with 1 mg/kg
[39] = tested on: Stomoxys calcitrans; test: In vitro insecticidal activity against adult stable fly in serum collected from calves administered with 1.00 mg/kg
[40] = tested on: Calliphoridae; test: In vivo insecticidal activity against Larval blowfly from calves administered with 0.20 mg/kg; conditions: dose 0.2 mg/kg; outline: as §1

## O=C(/C=C(\[O-])c1ccc(F)c(F)c1)C(F)(F)C(F)(F)C(F)(F)F.[Na+]
[1]
  Lowest effective concentration: 25 p.p.m.
[2]
  Lowest effective concentration: 30 p.p.m.

## O=C(/C=C(\[O-])c1cc(Cl)cc(Cl)c1)C(F)(F)C(F)(F)F.[Na+]
[3]
  Activity: 4 day of onset
[4]
  Activity: 5 day of onset
[5]
  mortality at 5 mg/kg: 100%
[6]
  Activity: 6 day of onset
[7]
  Activity: 3 day of onset
[8]
  mortality at 5 mg/kg: 0%
[9]
  Activity: 4 day of onset
[10]
  Activity: 2 day of onset
[11]
  mortality at 5 mg/kg: 50%
[12]
  mortality at 5 mg/kg: 0%
[1]
  Lowest effective concentration: 20 p.p.m.
[13]
  mortality at 5 mg/kg: 0%
[14]
  mortality at 5 mg/kg: 10%
[15]
  Activity: 4 day of onset
[16]
  mortality at 5 mg/kg: 0%
[17]
  mortality at 5 mg/kg: 20%
[18]
  Activity: 6 day of onset
[19]
  mortality at 5 mg/kg: 0%
[20]
  mortality at 5 mg/kg: 0%
[21]
  Activity: 2 day of onset
[22]
  mortality at 5 mg/kg: 0%
[23]
  mortality at 5 mg/kg: 100%
[24]
  mortality at 5 mg/kg: 0%
[25]
  mortality at 5 mg/kg: 0%
[2]
  Lowest effective concentration: 40 p.p.m.
[26]
  mortality at 5 mg/kg: 0%
[27]
  mortality at 5 mg/kg: 0%
[28]
  Activity: 6 day of onset
[29]
  mortality at 5 mg/kg: 80%
[30]
  Activity: 2 day of onset
[31]
  mortality at 5 mg/kg: 0%
[32]
  mortality at 5 mg/kg: 0%
[33]
  Activity: 3 day of onset
[34]
  mortality at 5 mg/kg: 30%
[35]
  mortality at 5 mg/kg: 55%
[36]
  mortality at 5 mg/kg: 45%

## O=C(/C=C(\[O-])c1cc(Br)cc(Br)c1)C(F)(F)C(F)(F)C(F)(F)F.[Na+]
[1]
  Lowest effective concentration: 25 p.p.m.
[2]
  Lowest effective concentration: 25 p.p.m.

## O=C(/C=C(\[O-])c1ccc(C(F)(F)F)cc1)C(F)(F)C(F)(F)C(F)(F)F.[Na+]
[1]
  Lowest effective concentration: 30 p.p.m.
[2]
  Lowest effective concentration: 35 p.p.m.

## O=C(/C=C(\[O-])c1cccc(C(F)(F)F)c1)C(F)(F)C(F)(F)C(F)(F)F.[Na+]
[1]
  Lowest effective concentration: 35 p.p.m.
[2]
  Lowest effective concentration: 40 p.p.m.

## O=C(/C=C(\[O-])c1cc(Cl)cc(Cl)c1)C(F)(F)C(F)(F)C(F)(F)F.[Na+]
[37]
  Activity: 9 day of onset
[6]
  Activity: 8 day of onset
[1]
  Lowest effective concentration: 25 p.p.m.
[18]
  Activity: 4 day of onset
[38]
  Activity: 3 day of onset
[2]
  Lowest effective concentration: 15 p.p.m.
[28]
  Activity: 4 day of onset
[39]
  Activity: 3 day of onset
[40]
  Activity: 5 day of onset

## O=C(/C=C(\[O-])c1cc(Cl)cc(Cl)c1)C(F)(F)C(F)F.[Na+]
[1]
  Lowest effective concentration: 20 p.p.m.
[2]
  Lowest effective concentration: 25 p.p.m.
[39]
  Activity: 5 day of onset

## O=C(/C=C(\[O-])c1cc(Cl)cc(Cl)c1)C(F)(F)F.[Na+]
[1]
  Lowest effective concentration: 25 p.p.m.
[2]
  Lowest effective concentration: 20 p.p.m.

## Cc1c(COC(=O)C2C(/C=C(\Cl)C(F)(F)F)C2(C)C)cccc1-c1ccccc1 (stereo not drawn)
[1]
  Lowest effective concentration: 25 p.p.m.
[2]
  Lowest effective concentration: 5 p.p.m.

## O=C(/C=C(\[O-])c1ccc(Cl)cc1)C(F)(F)C(F)(F)C(F)(F)F.[Na+]
[1]
  Lowest effective concentration: 25 p.p.m.
[2]
  Lowest effective concentration: 50 p.p.m.

## O=C(/C=C(\[O-])c1ccc(Cl)c(Cl)c1)C(F)(F)C(F)(F)C(F)(F)F.[Na+]
[1]
  Lowest effective concentration: 25 p.p.m.
[2]
  Lowest effective concentration: 30 p.p.m.

## CC[C@H](C)[C@H]1O[C@]2(C=C[C@@H]1C)C[C@@H]1C[C@@H](C/C=C(\C)[C@@H](O[C@H]3C[C@H](OC)[C@@H](O[C@H]4C[C@H](OC)[C@@H](O)[C@H](C)O4)[C@H](C)O3)[C@@H](C)/C=C/C=C3\CO[C@@H]4[C@H](O)C(C)=C[C@@H](C(=O)O1)[C@]34O)O2 [ABAMECTIN COMPONENT B1A]
[1]
  Lowest effective concentration: 10 p.p.m.
[2]
  Lowest effective concentration: 0.5 p.p.m.

## CNC(=O)Oc1cccc2c1OC(C)(C)C2 [CARBOFURAN]
[1]
  Lowest effective concentration: 1 p.p.m.
[2]
  Lowest effective concentration: 5 p.p.m.
